T cruzi intra: intracellular Trypanosoma cruzi inhibition; intracellular Trypanosoma cruzi in host cells, plate reader; activity score (inhibition), % at 5.01 µM; actives 4.9% (n = 22,000); AID 651903; in the data active = activity score above about 55%; inconclusive = no clear call, values can overlap the other calls;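 also: parasites and compound incubated about four days before reading; 0% = median of neutral control wells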
INS-1E rescue: INS-1E beta cell protection from cytokine death; INS-1E cytokine-induced death, ATP luminescence, 48 h; normalised: neutral wells 0, positive control 100; actives 0.1% (n = 20,000); protection from cytokine-induced ATP loss, % at 10 µM;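 active = mean replicate protection from cytokine-induced ATP loss at least 50% and at least 75% of replicates each reaching 50%; inconclusive = meets only one of the two criteria, mean or replicate share; inactive = fails both the mean and replicate share criteria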
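Material: INS-1E rat cells; Quantity: 8000 cells/well; Buffer or medium: phenol-red-free RPMI with 5% fetal bovine serum; Probe or stimulus: cytokine cocktail of IFN-γ, TNF-α and IL-1β; Compound dosing: single test concentration per compound, delivered by pin transfer; Incubation: 48 h co-treatment, 10 min post-lysis read; Signal: CellTiter-Glo luminescence.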
A1 apoptosis 2: blocks A1, raising caspase activity | MEF A1-2A-BIM cells, caspase-Glo luminescence, 3 h; percent of clofoctol response, DMSO zero | caspase activation, % (test concentration not listed) | 24,000 tested, under 10 active; in the data active = caspase activation above about 5.9%; inconclusive = no clear call, values can overlap the other calls; inactive = below about 2.2%
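system = A1-2A-BIM-expressing MEF cells | quantity = 2500 MEF cells/well | dosing = 50 nL compound per well, pinned | schedule = overnight cell settling, then 3 h compound exposure, 37 °C | signal = luminescence from DEVD-luciferin Caspase-Glo reagent, 1:1 in 50 mM HEPES, 1 h RT | read-out = Caspase-3/7 activation, seen as rise in luminescence signal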
* marks the source's active call; other numbers are inactive results; ? = inconclusive; nt = not tested or not shown. Shown is part of a subset that was picked to be rich in hits.

SMILES	T cruzi intra	INS-1E rescue	A1 apoptosis 2
C[C@H](CO)N1C[C@H](C)[C@H](CN(C)Cc2ccc(C(F)(F)F)cc2)Oc2ccc(NC(=O)Nc3cccc4ccccc34)cc2C1=O	49	nt	1
C[C@@H]1CN([C@H](C)CO)C(=O)Cc2cc(NC(=O)Nc3ccc(F)cc3)ccc2O[C@H]1CN(C)Cc1ccc(Oc2ccccc2)cc1	?	-68	nt
C[C@@H]1CN([C@@H](C)CO)C(=O)Cc2cc(NC(=O)Nc3ccc(C(F)(F)F)cc3)ccc2O[C@@H]1CN(C)S(=O)(=O)c1ccccc1	75*	-11	nt
C[C@H](CO)N1C[C@H](C)[C@H](CN(C)Cc2ccc(C(F)(F)F)cc2)Oc2ccc(NS(=O)(=O)c3ccccc3)cc2CC1=O	6	2	nt
C[C@H](CO)N1C[C@H](C)[C@H](CN(C)Cc2ccccc2)Oc2ncc(-c3cccc(C(F)(F)F)c3)cc2C1=O	?	nt	0
Cc1ccc(S(=O)(=O)Nc2ccc3c(c2)C(=O)N([C@H](C)CO)C[C@H](C)[C@H](CN(C)CC2CCCCC2)OCCCC[C@H](C)O3)cc1	nt	nt	0
O=C(NO)c1ccc(C(=O)N/N=C/c2ccc(O)c(O)c2O)cc1	nt	nt	0
C[C@@H]1CN([C@H](C)CO)C(=O)c2cccc(NC(=O)CCCCCC(=O)Nc3ccccc3N)c2O[C@H]1CN(C)CC1CC1	59*	11	nt
COC(=O)c1c2oc(c1C(=O)OC)C(=O)N[C@@H](Cc1ccccc1)Cn1cc(nn1)[C@H](Cc1ccccc1)NC(=O)N[C@@H](CO)CC2	nt	nt	0
C[C@@H]1CN([C@H](C)CO)C(=O)Cc2cc(NC(=O)Cc3ccccc3)ccc2O[C@H]1CN(C)Cc1ccc2c(c1)OCO2	34	3	nt
C[C@H]1CN([C@@H](C)CO)C(=O)c2cccc(NC(=O)c3nc4ccccc4s3)c2O[C@H]1CN(C)Cc1ccc(C(F)(F)F)cc1	49	-48	1
Cc1ccc(S(=O)(=O)Nc2ccc3c(c2)CC(=O)N([C@@H](C)CO)C[C@H](C)[C@@H](CN(C)S(=O)(=O)c2ccccc2)O3)cc1	-1	5	nt
O=C(O)CCCCCC(=O)N/N=C/c1ccccc1[N+](=O)[O-]	-19	8	1
C[C@@H]1CN([C@H](C)CO)C(=O)Cc2cc(NC(=O)Nc3ccc(C(F)(F)F)cc3)ccc2O[C@@H]1CN(C)Cc1ccncc1	65*	2	0
C[C@H]1CN([C@@H](C)CO)C(=O)Cc2cc(NS(=O)(=O)c3ccc(Cl)cc3)ccc2O[C@H]1CN(C)Cc1ccccc1	76*	-5	nt
CC(C)=CCC[C@@H](C)C/C=N/NC(=O)CCCCCCC(=O)O	-3	7	1
C[C@H](CO)N1C[C@H](C)[C@@H](CN(C)Cc2ccc(Oc3ccccc3)cc2)Oc2ccc(NC(=O)C3CCCCC3)cc2CC1=O	nt	nt	0
COC(=O)CCCCCCC(=O)N/N=C/c1cc(OC)ccc1Br	12	4	nt
C[C@@H]1CN([C@H](C)CO)C(=O)c2cc(NC(=O)Nc3ccc(C(F)(F)F)cc3)ccc2O[C@@H]1CN(C)Cc1ccc(C(F)(F)F)cc1	25	-27	nt
C[C@@H]1CN([C@H](C)CO)C(=O)c2cccc(NC(=O)c3ccncc3)c2O[C@@H]1CN(C)C(=O)Nc1ccccc1	-22	1	1
C[C@H](CO)N1C[C@H](C)[C@H](CN(C)Cc2ccc(C(F)(F)F)cc2)Oc2ccc(NS(=O)(=O)c3ccccc3)cc2C1=O	66*	-19	nt
CC(C)(C)OC(=O)NC1(/C=N/NC(=O)c2ccccn2)CCCC1	-10	11	nt
C[C@@H]1CN([C@H](C)CO)C(=O)c2cccc(NC(=O)NC3CCCCC3)c2O[C@H]1CN(C)Cc1ccc(Oc2ccccc2)cc1	61*	-38	nt
C[C@H]1CN([C@@H](C)CO)C(=O)c2cc(NC(=O)Nc3ccc(C(F)(F)F)cc3)ccc2O[C@H]1CN(C)CC1CCCCC1	73*	-95	1
C[C@H](CO)N1C[C@H](C)[C@@H](CN(C)Cc2ccc(C(=O)Nc3ccccc3N)cc2)Oc2ccc(NC(=O)Nc3ccc(F)cc3)cc2CC1=O	nt	nt	0
SMILES	T cruzi intra	INS-1E rescue	A1 apoptosis 2
C[C@H](CO)N1C[C@H](C)[C@H](CN(C)S(C)(=O)=O)Oc2ncc(C#Cc3cccc(F)c3)cc2C1=O	-6	nt	nt
C[C@H](CO)N1C[C@H](C)[C@H](CN(C)C(=O)NC2CCCCC2)Oc2c(NS(=O)(=O)c3ccc(F)cc3)cccc2C1=O	59*	-2	3
CCOc1cc(/C=N/NC(=O)c2cccc(C(=O)NO)c2)ccc1O	-1	-2	nt
C[C@H]1CN([C@@H](C)CO)C(=O)Cc2cc(N(C)C)ccc2O[C@@H]1CN(C)Cc1ccc(C(=O)Nc2ccccc2N)cc1	70*	6	nt
C[C@H](CO)N1C[C@H](C)[C@@H](CN(C)S(=O)(=O)c2cccs2)OCCCC[C@H](C)Oc2ccc(NC(=O)Nc3ccc(C(F)(F)F)cc3)cc2C1=O	nt	nt	-1
COc1ccc([Si](C)(C)[C@@H]2[C@@H](CCn3cc(CCO)nn3)O[C@]3(C(=O)N(C)c4c(Br)cc(C)cc43)[C@H]2C)cc1	nt	nt	1
C[C@H]1CN([C@@H](C)CO)C(=O)c2cc(NC(=O)Nc3ccccc3)ccc2O[C@H]1CN(C)Cc1ccc(C(=O)Nc2ccccc2N)cc1	54	-7	nt
C[C@H](CO)N1C[C@H](C)[C@H](CN(C)S(=O)(=O)c2ccc(F)cc2)Oc2ccc(NC(=O)Nc3ccc(C(F)(F)F)cc3)cc2CC1=O	69*	-67	1
O=C(N/N=C/C=C/c1ccccc1)c1ccccc1O	-25	-57	-2
NC(=O)COc1ccccc1/C=N/NC(=O)c1ccccn1	-9	-4	-2
C[C@H](CO)N1C[C@H](C)[C@@H](CN(C)S(=O)(=O)c2ccc(Cl)cc2)Oc2ccc(NC(=O)Cc3cn(C)c4ccccc34)cc2CC1=O	nt	nt	1
C[C@@H]1CN([C@H](C)CO)C(=O)c2cc(NC(=O)CCCN(C)C)ccc2O[C@@H](C)CCCCO[C@H]1CN(C)S(=O)(=O)c1ccc(Cl)cc1	nt	nt	0
Cc1ccc(S(=O)(=O)Nc2ccc3c(c2)C(=O)N([C@H](C)CO)C[C@@H](C)[C@@H](CN(C)Cc2ccc(C(F)(F)F)cc2)O3)cc1	60*	-27	nt
O=C(CCCCCCC(=O)Nc1ccccc1O)N/N=C/c1ccc(Br)s1	-2	-5	0
C[C@H](CO)N1C[C@H](C)[C@H](CN(C)S(=O)(=O)c2ccc(Cl)cc2)Oc2ccc(NC(=O)Nc3ccc(C(F)(F)F)cc3)cc2CC1=O	63*	-9	nt
C[C@@H]1CCCCO[C@H](CN(C)CC2CCCCC2)[C@H](C)CN([C@H](C)CO)C(=O)c2cc(NC(=O)Nc3ccc4c(c3)OCO4)ccc2O1	nt	nt	0
O=C(N/N=C/c1ccc(-c2cccc(Cl)c2)o1)c1ccccn1	85*	13	-1
COc1ccc(S(=O)(=O)Nc2ccc3c(c2)C(=O)N([C@H](C)CO)C[C@H](C)[C@H](CN(C)S(=O)(=O)c2ccc(C)cc2)OCCCC[C@@H](C)O3)cc1	33	-5	-1
C[C@H]1CN([C@@H](C)CO)C(=O)c2cccc(NC(=O)c3nc4ccccc4s3)c2O[C@@H]1CN(C)Cc1ccc2c(c1)OCO2	59*	-27	nt
C[C@H]1CN([C@@H](C)CO)C(=O)Cc2cc(NC(=O)Cc3ccccc3)ccc2O[C@@H]1CN(C)Cc1ccccc1	51	0	-1
C[C@H]1CN([C@@H](C)CO)C(=O)c2cccc(NS(=O)(=O)c3ccccc3)c2O[C@H]1CN(C)Cc1ccc(C(F)(F)F)cc1	31	0	nt
COc1ccc(S(=O)(=O)Nc2ccc3c(c2)C(=O)N([C@H](C)CO)C[C@H](C)[C@@H](CN(C)Cc2ccc(C(F)(F)F)cc2)O3)cc1	64*	-12	-1
C[C@@H]1CN([C@H](C)CO)C(=O)c2cccc(NC(=O)c3nc4ccccc4s3)c2O[C@@H]1CN(C)CC1CCCCC1	13	-48	nt
